Experimental data reported in ChEMBL document CHEMBL1136701, “Design, synthesis and biological activity of beta-carboline-based type-5 phosphodiesterase inhibitors” (Bioorg Med Chem Lett, 2003).

Legend:
[1] = target: Dual 3',5'-cyclic-AMP and -GMP phosphodiesterase 11A (Homo sapiens, UniProt Q9HCR9); assay: Inhibitory activity against phosphodiesterase 11 (PDE11) obtained from recombinant Sf9 expression
How it was run: (§1)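 Scintillation proximity assay: fixed enzyme amount with varying inhibitor concentrations; substrate cGMP (3:1 unlabelled to [³H]-labelled) at about 1/3 Km, so that IC50 ≈ Ki. Buffer 20 mM Tris–HCl pH 7.4, 5 mM MgCl2, BSA. Reactions started with enzyme, run 30–60 min at 30 °C, stopped with yttrium silicate SPA beads. Counts converted to % of uninhibited control; IC50 from curve fit.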

[2] = target: T1, cGMP-specific 3',5'-cyclic phosphodiesterase (Homo sapiens, UniProt O76074); assay: Inhibitory activity against phosphodiesterase 5 (PDE5) obtained from human corpus cavernosum tissue; how it was run: as §1
[3] = Relative inhibitoin of PDE11 and PDE5
Phosphodiesterase 6 = assay: Inhibitory activity against phosphodiesterase 6 (PDE6) obtained from canine or bovine retina; type: protein assay; how it was run: as §1
[4] = target: T1, cGMP-specific 3',5'-cyclic phosphodiesterase; assay: Selectivity ratio of the compound against PDE6 to that of PED5
[5] = Relative inhibition of PDE11 and PDE5

Sequence of Dual 3',5'-cyclic-AMP and -GMP phosphodiesterase 11A (Q9HCR9 whole entry): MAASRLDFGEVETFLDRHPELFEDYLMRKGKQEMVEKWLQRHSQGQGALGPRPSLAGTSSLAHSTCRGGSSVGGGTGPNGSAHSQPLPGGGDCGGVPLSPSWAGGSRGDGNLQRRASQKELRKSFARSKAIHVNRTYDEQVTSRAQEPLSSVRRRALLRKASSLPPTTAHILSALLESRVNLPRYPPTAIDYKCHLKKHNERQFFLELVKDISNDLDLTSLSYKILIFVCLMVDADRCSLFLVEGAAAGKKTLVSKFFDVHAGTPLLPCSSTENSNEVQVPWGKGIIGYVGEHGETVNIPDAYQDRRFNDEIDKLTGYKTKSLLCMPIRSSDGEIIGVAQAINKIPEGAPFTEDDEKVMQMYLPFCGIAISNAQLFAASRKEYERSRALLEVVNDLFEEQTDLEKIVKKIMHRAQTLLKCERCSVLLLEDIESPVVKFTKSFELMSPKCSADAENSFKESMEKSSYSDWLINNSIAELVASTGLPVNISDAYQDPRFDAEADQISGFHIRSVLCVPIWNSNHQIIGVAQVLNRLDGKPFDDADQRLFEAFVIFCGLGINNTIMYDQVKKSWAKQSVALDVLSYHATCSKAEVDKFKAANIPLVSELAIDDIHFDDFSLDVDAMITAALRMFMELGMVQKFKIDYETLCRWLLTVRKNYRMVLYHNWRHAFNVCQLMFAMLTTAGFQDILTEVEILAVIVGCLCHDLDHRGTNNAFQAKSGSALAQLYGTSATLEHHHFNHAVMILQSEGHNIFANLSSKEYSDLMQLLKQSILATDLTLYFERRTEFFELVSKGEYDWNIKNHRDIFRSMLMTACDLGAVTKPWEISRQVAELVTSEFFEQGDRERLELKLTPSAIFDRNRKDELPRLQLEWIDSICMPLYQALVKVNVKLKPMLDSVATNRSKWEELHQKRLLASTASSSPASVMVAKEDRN

COc1ccc([C@@H]2c3[nH]c4ccccc4c3C[C@@H]3C(=O)N([C@@H]4CCN(Cc5ccccc5)C4)CC(=O)N23)cc1
IC50 [1]: 6.7 nM
IC50 [2]: 2.7 nM
Selectivity ratio [3]: 2.5

Cn1ccnc1CCN1CC[C@@H](N2CC(=O)N3[C@H](c4ccc5c(c4)OCO5)c4[nH]c5ccccc5c4C[C@@H]3C2=O)C1 (stereo in doubt; form 2) [listing 1 of 2 here]
IC50 [1]: 1.4 nM
IC50 [2]: 0.7 nM
IC50 (Phosphodiesterase 6): 125 nM

O=C1[C@H]2Cc3c([nH]c4ccccc34)[C@@H](c3ccc4c(c3)OCO4)N2C(=O)CN1[C@@H]1CCN(CCc2ccccn2)C1
IC50 [1]: 2.01 nM
Selectivity ratio [4]: 153
Selectivity ratio [5]: 1.4
IC50 [2]: 1.5 nM
IC50 (Phosphodiesterase 6): 226 nM

COc1ccc([C@@H]2c3[nH]c4ccccc4c3C[C@@H]3C(=O)N([C@@H]4CCN(Cc5ccccc5)C4)CC(=O)N23)cc1C
IC50 [1]: 71 nM
IC50 [2]: 132 nM
Selectivity ratio [3]: 0.5

Cc1ccc([C@@H]2c3[nH]c4ccccc4c3C[C@@H]3C(=O)N([C@@H]4CCN(Cc5ccccc5)C4)CC(=O)N23)cc1
IC50 [1]: 6.5 nM
IC50 [2]: 12.8 nM
Selectivity ratio [3]: 0.5

Cn1ccnc1CCN1CC[C@@H](N2CC(=O)N3[C@H](c4ccc5c(c4)OCO5)c4[nH]c5ccccc5c4C[C@@H]3C2=O)C1 (stereo in doubt; form 1) [listing 1 of 2 here]
Selectivity ratio [4]: 640
Selectivity ratio [5]: 2.6

COc1cccc([C@@H]2c3[nH]c4ccccc4c3C[C@@H]3C(=O)N([C@@H]4CCN(Cc5ccccc5)C4)CC(=O)N23)c1 (stereo in doubt; form 2) [listing 1 of 2 here]
Selectivity ratio [3]: 0.8

O=C1[C@H]2Cc3c([nH]c4ccccc34)[C@@H](c3ccc4c(c3)OCO4)N2C(=O)CN1CCN1CCOCC1
IC50 [2]: 56 nM
IC50 (Phosphodiesterase 6): 2966 nM

COCCCN1CC[C@@H](N2CC(=O)N3[C@H](c4ccc5c(c4)OCO5)c4[nH]c5ccccc5c4C[C@@H]3C2=O)C1
IC50 [1]: 22 nM
Selectivity ratio [4]: 188
Selectivity ratio [5]: 3
IC50 [2]: 7.1 nM
IC50 (Phosphodiesterase 6): 1340 nM

COc1cccc([C@@H]2c3[nH]c4ccccc4c3C[C@@H]3C(=O)N([C@@H]4CCN(Cc5ccccc5)C4)CC(=O)N23)c1 (stereo in doubt; form 2) [listing 2 of 2 here]
IC50 [1]: 11.8 nM
IC50 [2]: 15.6 nM

CN(C)CC(=O)CN1CC[C@@H](N2CC(=O)N3[C@H](c4ccc5c(c4)OCO5)c4[nH]c5ccccc5c4C[C@@H]3C2=O)C1
IC50 [1]: 48 nM
Selectivity ratio [5]: 2.4
IC50 [2]: 19.8 nM

Cn1ccnc1CCN1CC[C@@H](N2CC(=O)N3[C@H](c4ccc5c(c4)OCO5)c4[nH]c5ccccc5c4C[C@@H]3C2=O)C1 (stereo in doubt; form 1) [listing 2 of 2 here]
IC50 [1]: 2.2 nM
IC50 [2]: 0.8 nM
IC50 (Phosphodiesterase 6): 494 nM

O=C1[C@H]2Cc3c([nH]c4ccccc34)[C@@H](c3ccc4c(c3)OCO4)N2C(=O)CN1C1CN(Cc2ccccc2)C1
IC50 [1]: 950 nM
IC50 [2]: 164 nM

C=CCCN1CC[C@@H](N2CC(=O)N3[C@H](c4ccc5c(c4)OCO5)c4[nH]c5ccccc5c4C[C@@H]3C2=O)C1
Selectivity ratio [5]: 3
IC50 [2]: 4 nM

CN(C)CCN1CC(=O)N2[C@H](c3ccc4c(c3)OCO4)c3[nH]c4ccccc4c3C[C@@H]2C1=O
IC50 [1]: 53 nM
IC50 [2]: 134 nM
IC50 (Phosphodiesterase 6): 8224 nM

CCCN1CC[C@@H](N2CC(=O)N3[C@H](c4ccc5c(c4)OCO5)c4[nH]c5ccccc5c4C[C@@H]3C2=O)C1
Selectivity ratio [4]: > 175
IC50 [2]: 57 nM
IC50 (Phosphodiesterase 6): > 10000 nM

O=C1[C@H]2Cc3c([nH]c4ccccc34)[C@@H](c3ccc4c(c3)OCO4)N2C(=O)CN1[C@@H]1CCN(CCc2ncc[nH]2)C1
IC50 [1]: 3.5 nM
Selectivity ratio [4]: 300
Selectivity ratio [5]: 2.9
IC50 [2]: 1.2 nM
IC50 (Phosphodiesterase 6): 357 nM

COc1cccc([C@@H]2c3[nH]c4ccccc4c3C[C@@H]3C(=O)N([C@@H]4CCN(Cc5ccccc5)C4)CC(=O)N23)c1 (stereo in doubt; form 1) [listing 1 of 2 here]
Selectivity ratio [3]: 1.5

O=C1[C@H]2Cc3c([nH]c4ccccc34)[C@@H](c3ccc4c(c3)OCO4)N2C(=O)CN1[C@@H]1CCN(CCc2cnccn2)C1
IC50 [1]: 4.2 nM
Selectivity ratio [4]: 181
Selectivity ratio [5]: 2.1
IC50 [2]: 2 nM
IC50 (Phosphodiesterase 6): 358 nM

CN(C)C(=O)CCN1CC[C@@H](N2CC(=O)N3[C@H](c4ccc5c(c4)OCO5)c4[nH]c5ccccc5c4C[C@@H]3C2=O)C1
IC50 [1]: 4.7 nM
Selectivity ratio [4]: 316
Selectivity ratio [5]: 1.9
IC50 [2]: 2.5 nM
IC50 (Phosphodiesterase 6): 807 nM

NC(=O)CCN1CC[C@@H](N2CC(=O)N3[C@H](c4ccc5c(c4)OCO5)c4[nH]c5ccccc5c4C[C@@H]3C2=O)C1
IC50 [1]: 48 nM
Selectivity ratio [4]: 189
Selectivity ratio [5]: 5.7
IC50 [2]: 8.4 nM
IC50 (Phosphodiesterase 6): 1601 nM

Cn1ccnc1CCN1CC[C@@H](N2CC(=O)N3[C@H](c4ccc5c(c4)OCO5)c4[nH]c5ccccc5c4C[C@@H]3C2=O)C1 (stereo in doubt; form 2) [listing 2 of 2 here]
Selectivity ratio [4]: 173
Selectivity ratio [5]: 2

CCCCCN1CC[C@@H](N2CC(=O)N3[C@H](c4ccc5c(c4)OCO5)c4[nH]c5ccccc5c4C[C@@H]3C2=O)C1
IC50 [1]: 31 nM
Selectivity ratio [4]: 134
Selectivity ratio [5]: 2.3
IC50 [2]: 13.2 nM
IC50 (Phosphodiesterase 6): 1770 nM

O=C1[C@H]2Cc3c([nH]c4ccccc34)[C@@H](c3ccc4c(c3)OCO4)N2C(=O)CN1C1CCN(Cc2ccccc2)CC1
IC50 [2]: 26 nM
IC50 (Phosphodiesterase 6): 1619 nM

O=C1[C@H]2Cc3c([nH]c4ccccc34)[C@@H](c3ccc4c(c3)OCO4)N2C(=O)CN1[C@H]1CCN(Cc2ccccc2)C1
IC50 [1]: 85 nM

O=C1[C@H]2Cc3c([nH]c4ccccc34)[C@@H](c3ccc(O)nc3)N2C(=O)CN1[C@@H]1CCN(Cc2ccccc2)C1
IC50 [1]: 39 nM
IC50 [2]: 127 nM
Selectivity ratio [3]: 0.3

O=C1[C@H]2Cc3c([nH]c4ccccc34)[C@@H](c3ccc4c(c3)OCO4)N2C(=O)CN1[C@@H]1CCN(Cc2ccccc2)C1
IC50 [1]: 5.5 nM
IC50 (Phosphodiesterase 6): 249 nM

O=C1[C@H]2Cc3c([nH]c4ccccc34)[C@@H](c3ccc4c(c3)OCO4)N2C(=O)CN1[C@@H]1CCN(CCC2CC2)C1
IC50 [1]: 43 nM
Selectivity ratio [4]: 169
Selectivity ratio [5]: 2.7
IC50 [2]: 15.7 nM
IC50 (Phosphodiesterase 6): 2660 nM

COc1cccc([C@@H]2c3[nH]c4ccccc4c3C[C@@H]3C(=O)N([C@@H]4CCN(Cc5ccccc5)C4)CC(=O)N23)c1 (stereo in doubt; form 1) [listing 2 of 2 here]
IC50 [1]: 44 nM
IC50 [2]: 28.6 nM

COc1ccc([C@@H]2c3[nH]c4ccccc4c3C[C@@H]3C(=O)N([C@@H]4CCN(Cc5ccccc5)C4)CC(=O)N23)cc1OC
IC50 [1]: 1000 nM
IC50 [2]: > 1000 nM

O=C(CCN1CC[C@@H](N2CC(=O)N3[C@H](c4ccc5c(c4)OCO5)c4[nH]c5ccccc5c4C[C@@H]3C2=O)C1)N1CCC1
IC50 [1]: 4.7 nM
Selectivity ratio [4]: 211
Selectivity ratio [5]: 1.2
IC50 [2]: 4 nM
IC50 (Phosphodiesterase 6): 846 nM

CCNC(=O)CCN1CC[C@@H](N2CC(=O)N3[C@H](c4ccc5c(c4)OCO5)c4[nH]c5ccccc5c4C[C@@H]3C2=O)C1
IC50 [1]: 4.3 nM
Selectivity ratio [4]: 172
Selectivity ratio [5]: 1.2
IC50 [2]: 3.6 nM
IC50 (Phosphodiesterase 6): 620 nM

O=C1[C@H]2Cc3c([nH]c4ccccc34)[C@@H](c3ccc4c(c3)OCO4)N2C(=O)CN1[C@@H]1CCN(CCc2cccnc2)C1
IC50 [1]: 2.4 nM
Selectivity ratio [4]: 144
Selectivity ratio [5]: 1.3
IC50 [2]: 1.9 nM
IC50 (Phosphodiesterase 6): 271 nM
